In ChEMBL document CHEMBL4118192, “BET bromodomain ligands: Probing the WPF shelf to improve BRD4 bromodomain affinity and metabolic stability” (Bioorg Med Chem, 2018):

Assays:
Assay type in all cases: functional
SR [1] = assay: Growth inhibition of human SR cells after 48 hrs by sulforhodamine B assay
Outline: (§1)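 NCI-60 panel cells treated at five concentrations from 10 nM to 100 μM for 48 h. Read-out by sulforhodamine B protein stain. GI50 and total growth inhibition (TGI, if below 100 μM) taken from the concentration-response data.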

DU-145 = assay: Growth inhibition of human DU145 cells at 10 uM after 48 hrs by sulforhodamine B assay relative to control; details: DU-145, 48 h, read-out: GI
Outline: (§2)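 NCI-60 single-dose screen at 10 μM for 48 h. Percent growth inhibition was measured by sulforhodamine B staining of cellular protein.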

OVCAR-3 = assay: Growth inhibition of human OVCAR3 cells after 48 hrs by sulforhodamine B assay; details: OVCAR-3, 48 h
Outline: (§3)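 NCI-60 panel follow-up: five concentrations from 10 nM to 100 μM, 48 h exposure. Growth read by sulforhodamine B protein staining. GI50 derived from the concentration-response, with the concentration for total growth inhibition (TGI) also recorded when below 100 μM.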

IGROV-1 = assay: Growth inhibition of human IGROV1 cells at 10 uM after 48 hrs by sulforhodamine B assay relative to control; details: IGROV-1, 48 h, read-out: GI; outline: as §2
RPMI-8226 [2] = assay: Growth inhibition of human RPMI8226 cells at 10 uM after 48 hrs by sulforhodamine B assay relative to control; details: RPMI-8226, 48 h, read-out: GI
Outline: (§4)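 NCI-60 human cancer cell line screen, single-dose pass: cells exposed to 10 μM for 48 h. Cellular protein content read out by sulforhodamine B staining, and growth inhibition expressed relative to untreated control.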

NCI-H322M = assay: Growth inhibition of human NCI-H322M cells after 48 hrs by sulforhodamine B assay; outline: as §3
MOLT-4 = assay: Growth inhibition of human MOLT4 cells after 48 hrs by sulforhodamine B assay; details: MOLT-4, 48 h; outline: as §3
SK-OV-3 = assay: Growth inhibition of human SKOV3 cells at 10 uM after 48 hrs by sulforhodamine B assay relative to control; details: SK-OV-3, 48 h, read-out: GI; outline: as §4
SK-MEL-2 = assay: Growth inhibition of human SK-MEL-2 cells after 48 hrs by sulforhodamine B assay; details: SK-MEL-2, 48 h; outline: as §3
SR [3] = assay: Growth inhibition of human SR cells at 10 uM after 48 hrs by sulforhodamine B assay relative to control; details: read-out: GI
Outline: (§5)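 NCI-60 human cancer cell line screen, single dose of 10 μM for 48 h. Cellular protein content read by sulforhodamine B staining; growth inhibition expressed relative to untreated control.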

LOX IMVI = assay: Growth inhibition of human LOXIMVI cells at 10 uM after 48 hrs by sulforhodamine B assay relative to control; details: read-out: GI; outline: as §2
TK-10 = assay: Growth inhibition of human TK10 cells after 48 hrs by sulforhodamine B assay; details: TK-10, 48 h; outline: as §1
NCI-H460 = assay: Growth inhibition of human NCI-H460 cells at 10 uM after 48 hrs by sulforhodamine B assay relative to control; details: NCI-H460, 48 h, read-out: GI; outline: as §4
SF-268 = assay: Growth inhibition of human SF268 cells after 48 hrs by sulforhodamine B assay; details: SF-268, 48 h; outline: as §3
K562 = assay: Growth inhibition of human K562 cells after 48 hrs by sulforhodamine B assay; details: K562, 48 h
Outline: (§6)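 NCI-60 panel screen. Cells were exposed for 48 h at five concentrations between 10 nM and 100 μM. Cellular protein was read by sulforhodamine B staining, and GI50 and total growth inhibition (TGI) concentrations were derived.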

OVCAR-8 = assay: Growth inhibition of human OVCAR8 cells after 48 hrs by sulforhodamine B assay; details: OVCAR-8, 48 h; outline: as §3
HCT-116 = assay: Growth inhibition of human HCT116 cells after 48 hrs by sulforhodamine B assay; details: HCT-116, 48 h; outline: as §6
U-251 = assay: Growth inhibition of human U251 cells after 48 hrs by sulforhodamine B assay; details: U-251, 48 h; outline: as §1
KM12 = assay: Growth inhibition of human KM12 cells at 10 uM after 48 hrs by sulforhodamine B assay relative to control; details: KM12, 48 h, read-out: GI; outline: as §2
OVCAR-4 = assay: Growth inhibition of human OVCAR4 cells after 48 hrs by sulforhodamine B assay; details: OVCAR-4, 48 h; outline: as §3
SK-MEL-5 = assay: Growth inhibition of human SK-MEL-5 cells after 48 hrs by sulforhodamine B assay; details: SK-MEL-5, 48 h; outline: as §3
UACC-257 = assay: Growth inhibition of human UACC257 cells after 48 hrs by sulforhodamine B assay; details: UACC-257, 48 h; outline: as §1
M14 = assay: Growth inhibition of human M14 cells at 10 uM after 48 hrs by sulforhodamine B assay relative to control; details: M14, 48 h, read-out: GI; outline: as §2
HOP-92 = assay: Growth inhibition of human HOP92 cells after 48 hrs by sulforhodamine B assay; details: HOP-92, 48 h; outline: as §6
NCI/ADR-RES = assay: Growth inhibition of human NCI-ADR-RES cells after 48 hrs by sulforhodamine B assay; outline: as §3
HOP-62 = assay: Growth inhibition of human HOP62 cells after 48 hrs by sulforhodamine B assay; details: HOP-62, 48 h; outline: as §6
786-0 = assay: Growth inhibition of human 786-0 cells after 48 hrs by sulforhodamine B assay; details: 786-0, 48 h; outline: as §6
A498 = assay: Growth inhibition of human A498 cells at 10 uM after 48 hrs by sulforhodamine B assay relative to control; details: A498, 48 h, read-out: GI; outline: as §2
CAKI-1 = assay: Growth inhibition of human CAKI-1 cells at 10 uM after 48 hrs by sulforhodamine B assay relative to control; details: CAKI-1, 48 h, read-out: GI; outline: as §2
T47D = assay: Growth inhibition of human T47D cells after 48 hrs by sulforhodamine B assay; outline: as §1
SN12C = assay: Growth inhibition of human SN12C cells at 10 uM after 48 hrs by sulforhodamine B assay relative to control; details: read-out: GI; outline: as §4
RPMI-8226 [4] = assay: Growth inhibition of human RPMI8226 cells after 48 hrs by sulforhodamine B assay; details: RPMI-8226, 48 h; outline: as §3
Malme-3M = assay: Growth inhibition of human MALME-3M cells at 10 uM after 48 hrs by sulforhodamine B assay relative to control; details: read-out: GI; outline: as §2
SW-620 = assay: Growth inhibition of human SW620 cells at 10 uM after 48 hrs by sulforhodamine B assay relative to control; details: SW-620, 48 h, read-out: GI; outline: as §5
RXF 393 = assay: Growth inhibition of human RXF393 cells after 48 hrs by sulforhodamine B assay; details: RXF 393, 48 h; outline: as §3
UO-31 = assay: Growth inhibition of human UO31 cells at 10 uM after 48 hrs by sulforhodamine B assay relative to control; details: UO-31, 48 h, read-out: GI; outline: as §5

SMILES: Cc1noc(C)c1-c1cc(O)cc(C(O)c2ccccc2)c1 (centres undefined)
- GI50 (SR [1]): 1.01 µM
- inhibition of growth at 10 µM (DU-145): 12.5%
- GI50 (OVCAR-3): 6.64 µM
- inhibition of growth at 10 µM (IGROV-1): 54%
- inhibition of growth at 10 µM (RPMI-8226 [2]): 85.1%
- GI50 (NCI-H322M): 8.41 µM
- GI50 (MOLT-4): 17.9 µM
- TGI (MOLT-4): 80.7 µM
- inhibition of growth at 10 µM (SK-OV-3): 56.3%
- GI50 (SK-MEL-2): 23.5 µM
- inhibition of growth at 10 µM (SR [3]): 72.9%
- inhibition of growth at 10 µM (LOX IMVI): 72.7%
- GI50 (TK-10): 1.08 µM
- inhibition of growth at 10 µM (NCI-H460): 32.8%
- GI50 (SF-268): 39.3 µM
- GI50 (K562): 8.69 µM
- GI50 (OVCAR-8): 8.33 µM
- GI50 (HCT-116): 7.08 µM
- GI50 (U-251): 15 µM
- inhibition of growth at 10 µM (KM12): 46.9%
- GI50 (OVCAR-4): 6.35 µM
- GI50 (SK-MEL-5): 5.95 µM
- TGI (SK-MEL-5): 29.5 µM
- GI50 (UACC-257): 4.66 µM
- inhibition of growth at 10 µM (M14): 44%
- GI50 (HOP-92): 1.02 µM
- TGI (HOP-92): 72.9 µM
- GI50 (NCI/ADR-RES): 6.32 µM
- GI50 (HOP-62): 4.89 µM
- GI50 (786-0): 27.1 µM
- inhibition of growth at 10 µM (A498): 103%
- inhibition of growth at 10 µM (CAKI-1): 76.2%
- GI50 (T47D): 7.7 µM
- inhibition of growth at 10 µM (SN12C): 25.5%
- GI50 (RPMI-8226 [4]): 1.94 µM
- TGI (RPMI-8226 [4]): 9.7 µM
- inhibition of growth at 10 µM (Malme-3M): 40%
- inhibition of growth at 10 µM (SW-620): 27.9%
- GI50 (RXF 393): 17.2 µM
- inhibition of growth at 10 µM (UO-31): 83.1%

SMILES: COc1ccccc1S(=O)(=O)Nc1ccc2c(c1)CN(C)C(=O)N2
- GI50 (SR [1]): 3.7 µM
- inhibition of growth at 10 µM (DU-145): 22.2%
- GI50 (OVCAR-3): 4 µM
- TGI (OVCAR-3): 87.1 µM
- inhibition of growth at 10 µM (IGROV-1): 76%
- inhibition of growth at 10 µM (RPMI-8226 [2]): 95.7%
- GI50 (NCI-H322M): 6 µM
- GI50 (MOLT-4): 10.5 µM
- inhibition of growth at 10 µM (SK-OV-3): 50.9%
- GI50 (SK-MEL-2): 29.5 µM
- inhibition of growth at 10 µM (SR [3]): 64%
- inhibition of growth at 10 µM (LOX IMVI): 70.9%
- GI50 (TK-10): 1.6 µM
- TGI (TK-10): 58.9 µM
- inhibition of growth at 10 µM (NCI-H460): 44.2%
- GI50 (SF-268): 28.8 µM
- GI50 (K562): 4.6 µM
- GI50 (OVCAR-8): 9.1 µM
- GI50 (HCT-116): 4.5 µM
- GI50 (U-251): 15.1 µM
- inhibition of growth at 10 µM (KM12): 55%
- GI50 (OVCAR-4): 6.3 µM
- GI50 (SK-MEL-5): 6.3 µM
- GI50 (UACC-257): 3.6 µM
- inhibition of growth at 10 µM (M14): 52.2%
- GI50 (HOP-92): 1.2 µM
- TGI (HOP-92): 70.8 µM
- GI50 (NCI/ADR-RES): 17.4 µM
- GI50 (HOP-62): 2.5 µM
- GI50 (786-0): 12 µM
- inhibition of growth at 10 µM (A498): 103%
- inhibition of growth at 10 µM (CAKI-1): 78.8%
- GI50 (T47D): 3.7 µM
- inhibition of growth at 10 µM (SN12C): 46.8%
- GI50 (RPMI-8226 [4]): 2.2 µM
- inhibition of growth at 10 µM (Malme-3M): 67.8%
- inhibition of growth at 10 µM (SW-620): 40.6%
- GI50 (RXF 393): 7.9 µM
- inhibition of growth at 10 µM (UO-31): 89.8%
